# Results taken from ChEMBL document CHEMBL1152805, “Dual inhibitors of phosphodiesterase-4 and serotonin reuptake” (J Med Chem, 2009).
# The source made the active and inactive calls. No cut-off for these calls is given here.
# Experiments:
# [1] = test system: Mus musculus; assay: Antidepressant activity in ICR mouse assessed as decrease in immobility duration at 0.5 mg/kg, ip once a day for 8 days by forced swimming test; format: functional, organism-based; set-up: dose 0.5 mg/kg
# [2] = test system: Mus musculus; assay: Antidepressant activity in ICR mouse assessed as decrease in immobility duration at 0.5 mg/kg, ip by forced swimming test; format: functional, organism-based; set-up: dose 0.5 mg/kg
# [3] = target: T1, Sodium-dependent noradrenaline transporter (Homo sapiens, UniProt P23975); assay: Displacement of [125I]RTI-55 from human recombinant NET expressed in HEK293 cells by scintillation counting; format: cell-based
# [4] = target: T2, Sodium-dependent dopamine transporter (Homo sapiens, UniProt Q01959); assay: Displacement of [3H]dopamine from human recombinant DAT expressed in HEK293 cells by scintillation counting; format: cell-based
# How it was run: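 Suspended HEK-hDAT cells preincubated 10 min at 25 °C with test compound in Krebs-HEPES buffer. [3H]dopamine then added (20 nM final) for 10 min. Uptake stopped by filtration onto polyethylenimine-soaked GF/C filters, and radioactivity counted. Specific uptake defined with 5 µM mazindol. Triplicates, 3–4 experiments; Ki by Cheng-Prusoff.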
# [5] = target: T1, Sodium-dependent noradrenaline transporter; assay: Displacement of [3H]norepinephrine from human recombinant NET expressed in HEK293 cells by scintillation counting; format: cell-based
# [6] = Metabolic stability in mouse liver microsomes assessed as half life at 40 uM after 60 mins by HPLC in presence of NADPH; format: ADME, Microsome; settings: 1 h
# How it was run: (§1)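 Liver microsomes (0.5 mg protein) in potassium phosphate buffer, pH 7.4, with an NADPH-generating system (NADP+, glucose-6-phosphate, G6P dehydrogenase), DETAPAC and MgCl2. Test compound added at 40 µM and incubated at 37 °C with shaking. Samples stopped with CH2Cl2/2-propanol at 0, 10, 25, 40 and 60 min. Substrate loss measured by HPLC and half-life calculated.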
# [7] = test system: Liver microsomes; assay: Metabolic stability in human liver microsomes assessed as half life after 60 mins by HPLC in presence of NADPH; format: ADME, Microsome; settings: 1 h; how it was run: as §1
# [8] = target: 3',5'-cyclic-AMP phosphodiesterase 4D (Homo sapiens, UniProt Q08499); assay: Inhibition of human recombinant PDE4D3
# [9] = target: 3',5'-cyclic-AMP phosphodiesterase 4B (Homo sapiens, UniProt Q07343); assay: Inhibition of human recombinant PDE4B3 assessed as inhibition of cAMP hydrolysis
# [10] = target: 3',5'-cyclic-AMP phosphodiesterase 4A (Homo sapiens, UniProt P27815); assay: Inhibition of human recombinant PDE4A1 assessed as inhibition of cAMP hydrolysis
# [11] = target: T2, Sodium-dependent dopamine transporter; assay: Displacement of [125I]RTI-55 from human recombinant DAT expressed in HEK293 cells by scintillation counting; format: cell-based
# [12] = test system: Mus musculus; assay: Antidepressant activity in BALB/c mouse assessed as decrease in immobility duration at 37.4 umol/kg, ip administered 30 mins prior to test by forced swimming test; format: functional, organism-based
# How it was run: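 Acute dosing in male Balb/c mice (22.4 ± 0.1 g). Drug in 0.9% saline with 5% DMSO, given i.p. 30 min before the forced-swim test. Swim pretest once daily on 2 successive days, then test 24 h later. Each session was 6 min in a cylinder filled to 28 cm with water at 23 ± 1°C, scoring immobility duration. n = 10–11; ANOVA with Dunnett's test.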
# [13] = test system: Mus musculus; assay: Antidepressant activity in BALB/c mouse assessed as decrease in immobility duration at 37.4 umol/kg, ip administered 23 hrs, 5 hrs and 1 hr prior to test measured after 4 weeks by forced swimming test; format: functional, organism-based
# How it was run: (§2)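 Male Balb/c mice (22.4 ± 0.1 g), second session run 4 weeks after the first. Drug in 0.9% saline with 5% DMSO (vehicle alone as control), given i.p. 23, 5 and 1 hr before the forced-swim test, with no pretest training. Each mouse was placed 6 min in a water-filled cylinder (23 ± 1°C) and immobility duration recorded. n = 10–11; one-way ANOVA with Dunnett's test.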
# [14] = target: T3, Sodium-dependent serotonin transporter (Homo sapiens, UniProt P31645); format: cell-based, HEK293
# [15] = target: T3, Sodium-dependent serotonin transporter; assay: biochemical; format: cell-based, HEK293
# [16] = test system: Mus musculus; assay: Antidepressant activity in ICR mouse assessed as decrease in immobility duration at 40 mg/kg, ip by forced swimming test; format: functional, organism-based; set-up: dose 40 mg/kg
# [17] = test system: Mus musculus; assay: Antidepressant activity in BALB/c mouse assessed as decrease in immobility duration at 20 mg/kg, ip administered 30 mins prior to test by forced swimming test; format: functional, organism-based; set-up: dose 20 mg/kg
# How it was run: (§3)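 Acute dosing in male Balb/c mice (22.4 ± 0.1 g), i.p. 30 min before the forced-swim test. Vehicle was saline with 5% DMSO. Pretest swims were given on two successive days, then the test 24 h later. Each swim lasted 6 min in a cylinder of water 28 cm deep at 23 ± 1°C, scoring immobility (upright floating). n = 10–11. One-way ANOVA with Dunnett's test.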
# [18] = test system: Mus musculus; assay: Antidepressant activity in BALB/c mouse assessed as decrease in immobility duration at 32.3 umol/kg, ip administered 23 hrs, 5 hrs and 1 hr prior to test measured after 4 weeks by forced swimming test; format: functional, organism-based
# How it was run: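 Male Balb/c mice received subchronic i.p. dosing at 23, 5 and 1 hr before the forced-swim test, with no pretest training. This session ran 4 weeks after the acute session. Vehicle was saline with 5% DMSO. The swim lasted 6 min in a cylinder of water 28 cm deep at 23 ± 1°C, scoring immobility duration. n = 10–11. One-way ANOVA with Dunnett's test.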
# [19] = test system: Mus musculus; assay: Antidepressant activity in ICR mouse assessed as decrease in immobility duration at 65 umol/kg, ip administered 30 mins prior to test by forced swimming test; format: functional, organism-based
# [20] = test system: Mus musculus; assay: Antidepressant activity in ICR mouse assessed as decrease in immobility duration at 0.5 umol/kg, ip administered 30 mins prior to test by forced swimming test; format: functional, organism-based
# How it was run: (§4)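 Male ICR mice (26.2 ± 0.3 g), 12 h light cycle. Drug in 0.9% saline with 5% DMSO, given i.p. 30 min before the forced-swim test. Lower doses were tested first, then higher doses 1 week later after re-randomization. Swim pretest on 2 successive days, test 24 h later: 6 min in a cylinder with 28 cm of water at 23 ± 1°C, recording immobility. n = 9–11; ANOVA with Dunnett's test.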
# [21] = test system: Mus musculus; assay: Antidepressant activity in ICR mouse assessed as decrease in immobility duration at 5 umol/kg, ip administered 30 mins prior to test after 1 week by forced swimming test; format: functional, organism-based; how it was run: as §4
# [22] = test system: Mus musculus; assay: Antidepressant activity in BALB/c mouse assessed as decrease in immobility duration at 1 mg/kg, ip administered 23 hrs, 5 hrs and 1 hr prior to test measured after 4 weeks by forced swimming test; format: functional, organism-based; set-up: dose 1 mg/kg; how it was run: as §2
# [23] = test system: Mus musculus; assay: Antidepressant activity in ICR mouse assessed as decrease in immobility duration at 1 umol/kg, ip administered 30 mins prior to test by forced swimming test; format: functional, organism-based; how it was run: as §4
# [24] = test system: Mus musculus; assay: Antidepressant activity in ICR mouse assessed as decrease in immobility duration at 10 umol/kg, ip administered 30 mins prior to test after 1 week by forced swimming test; format: functional, organism-based; how it was run: as §4
# [25] = test system: Mus musculus; assay: Antidepressant activity in BALB/c mouse assessed as decrease in immobility duration at 35.5 umol/kg, ip administered 30 mins prior to test by forced swimming test; format: functional, organism-based; how it was run: as §3
# T2 sequence (Q01959 whole entry): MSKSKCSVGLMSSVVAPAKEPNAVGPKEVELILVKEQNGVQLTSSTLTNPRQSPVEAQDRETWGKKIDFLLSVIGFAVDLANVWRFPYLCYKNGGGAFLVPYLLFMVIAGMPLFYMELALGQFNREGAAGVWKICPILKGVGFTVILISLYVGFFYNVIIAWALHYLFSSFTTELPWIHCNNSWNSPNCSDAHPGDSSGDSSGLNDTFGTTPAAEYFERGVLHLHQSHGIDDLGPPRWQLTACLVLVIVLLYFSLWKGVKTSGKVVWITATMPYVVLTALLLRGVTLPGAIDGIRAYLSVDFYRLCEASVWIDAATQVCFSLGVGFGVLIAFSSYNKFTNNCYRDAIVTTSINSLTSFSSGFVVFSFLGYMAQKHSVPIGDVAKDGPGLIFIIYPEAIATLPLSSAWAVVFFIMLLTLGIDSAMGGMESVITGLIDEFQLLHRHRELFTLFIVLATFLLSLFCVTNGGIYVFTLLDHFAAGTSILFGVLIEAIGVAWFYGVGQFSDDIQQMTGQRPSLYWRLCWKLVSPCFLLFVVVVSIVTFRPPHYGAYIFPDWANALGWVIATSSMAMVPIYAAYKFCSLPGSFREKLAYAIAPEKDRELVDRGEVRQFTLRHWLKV
# 3',5'-cyclic-AMP phosphodiesterase 4A, sequence (P27815 whole entry): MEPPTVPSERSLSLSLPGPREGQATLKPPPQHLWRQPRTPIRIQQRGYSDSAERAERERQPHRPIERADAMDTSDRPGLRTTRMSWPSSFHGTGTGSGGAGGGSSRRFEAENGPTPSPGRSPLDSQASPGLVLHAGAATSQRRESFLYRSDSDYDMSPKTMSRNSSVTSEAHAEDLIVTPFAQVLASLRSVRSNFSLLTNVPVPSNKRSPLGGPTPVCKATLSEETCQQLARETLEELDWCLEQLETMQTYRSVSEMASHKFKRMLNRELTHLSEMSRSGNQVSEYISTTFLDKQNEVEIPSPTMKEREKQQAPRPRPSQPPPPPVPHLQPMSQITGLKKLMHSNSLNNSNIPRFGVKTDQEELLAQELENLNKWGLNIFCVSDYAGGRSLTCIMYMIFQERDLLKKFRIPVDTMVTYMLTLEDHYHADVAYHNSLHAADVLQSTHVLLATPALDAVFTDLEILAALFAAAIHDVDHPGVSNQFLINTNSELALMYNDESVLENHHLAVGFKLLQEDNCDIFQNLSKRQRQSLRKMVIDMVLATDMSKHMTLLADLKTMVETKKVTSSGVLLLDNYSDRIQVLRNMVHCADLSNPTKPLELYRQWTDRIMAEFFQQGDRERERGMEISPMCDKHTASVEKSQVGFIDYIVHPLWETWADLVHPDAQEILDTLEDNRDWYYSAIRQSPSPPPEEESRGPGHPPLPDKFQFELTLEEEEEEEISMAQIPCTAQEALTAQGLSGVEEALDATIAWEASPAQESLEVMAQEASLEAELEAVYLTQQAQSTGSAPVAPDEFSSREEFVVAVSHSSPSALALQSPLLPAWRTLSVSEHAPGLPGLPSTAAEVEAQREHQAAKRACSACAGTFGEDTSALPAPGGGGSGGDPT
# T3 sequence (P31645 whole entry): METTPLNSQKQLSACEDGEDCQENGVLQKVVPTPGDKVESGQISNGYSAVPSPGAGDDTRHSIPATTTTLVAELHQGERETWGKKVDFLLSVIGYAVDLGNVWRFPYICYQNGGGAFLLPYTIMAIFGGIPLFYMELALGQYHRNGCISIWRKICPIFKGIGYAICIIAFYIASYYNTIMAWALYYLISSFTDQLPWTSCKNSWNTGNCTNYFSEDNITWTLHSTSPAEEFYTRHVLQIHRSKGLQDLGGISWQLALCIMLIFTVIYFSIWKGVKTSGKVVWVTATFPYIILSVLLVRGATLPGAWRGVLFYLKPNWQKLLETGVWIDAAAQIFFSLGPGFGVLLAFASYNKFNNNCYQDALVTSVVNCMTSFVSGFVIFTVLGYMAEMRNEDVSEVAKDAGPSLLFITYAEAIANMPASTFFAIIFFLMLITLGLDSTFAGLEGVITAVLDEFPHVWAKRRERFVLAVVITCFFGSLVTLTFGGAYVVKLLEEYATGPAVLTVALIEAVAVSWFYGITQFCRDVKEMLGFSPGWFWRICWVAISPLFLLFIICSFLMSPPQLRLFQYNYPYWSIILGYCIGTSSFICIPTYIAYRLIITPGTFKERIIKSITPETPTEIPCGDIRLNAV
# 3',5'-cyclic-AMP phosphodiesterase 4B, sequence (Q07343 whole entry): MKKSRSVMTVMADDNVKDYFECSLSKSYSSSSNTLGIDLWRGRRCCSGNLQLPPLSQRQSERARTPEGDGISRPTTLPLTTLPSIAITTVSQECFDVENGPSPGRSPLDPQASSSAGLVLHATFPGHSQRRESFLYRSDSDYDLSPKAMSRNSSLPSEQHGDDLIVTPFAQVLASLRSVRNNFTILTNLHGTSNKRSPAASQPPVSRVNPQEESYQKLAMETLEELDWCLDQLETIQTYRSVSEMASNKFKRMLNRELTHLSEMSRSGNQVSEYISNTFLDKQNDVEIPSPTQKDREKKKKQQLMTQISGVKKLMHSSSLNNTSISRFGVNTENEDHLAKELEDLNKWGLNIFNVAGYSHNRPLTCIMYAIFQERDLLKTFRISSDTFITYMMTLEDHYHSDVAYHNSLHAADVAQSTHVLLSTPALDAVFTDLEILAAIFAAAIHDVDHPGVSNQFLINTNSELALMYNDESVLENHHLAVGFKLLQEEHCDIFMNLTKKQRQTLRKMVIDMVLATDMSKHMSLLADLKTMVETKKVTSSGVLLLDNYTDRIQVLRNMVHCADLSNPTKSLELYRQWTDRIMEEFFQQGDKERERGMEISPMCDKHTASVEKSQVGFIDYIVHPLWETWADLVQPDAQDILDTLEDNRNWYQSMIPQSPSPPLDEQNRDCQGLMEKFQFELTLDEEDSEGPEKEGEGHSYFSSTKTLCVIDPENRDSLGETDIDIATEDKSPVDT
# T1 sequence (P23975 whole entry): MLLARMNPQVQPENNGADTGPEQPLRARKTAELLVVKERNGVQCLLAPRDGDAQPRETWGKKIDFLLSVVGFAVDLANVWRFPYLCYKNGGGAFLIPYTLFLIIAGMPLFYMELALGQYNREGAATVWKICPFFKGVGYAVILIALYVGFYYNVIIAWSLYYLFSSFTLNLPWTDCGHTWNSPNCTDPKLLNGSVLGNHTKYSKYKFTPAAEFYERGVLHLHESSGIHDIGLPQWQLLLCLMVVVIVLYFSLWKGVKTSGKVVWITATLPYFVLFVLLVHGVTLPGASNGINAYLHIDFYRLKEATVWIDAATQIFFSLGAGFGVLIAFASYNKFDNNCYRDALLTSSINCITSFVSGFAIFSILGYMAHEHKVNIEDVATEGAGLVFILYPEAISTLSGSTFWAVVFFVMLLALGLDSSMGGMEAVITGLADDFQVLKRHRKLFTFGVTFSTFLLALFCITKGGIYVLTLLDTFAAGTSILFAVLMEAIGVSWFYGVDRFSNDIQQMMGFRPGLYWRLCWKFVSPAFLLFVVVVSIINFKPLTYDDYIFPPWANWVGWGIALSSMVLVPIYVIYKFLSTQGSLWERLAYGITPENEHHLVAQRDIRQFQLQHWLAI
# 3',5'-cyclic-AMP phosphodiesterase 4D, sequence (Q08499 whole entry): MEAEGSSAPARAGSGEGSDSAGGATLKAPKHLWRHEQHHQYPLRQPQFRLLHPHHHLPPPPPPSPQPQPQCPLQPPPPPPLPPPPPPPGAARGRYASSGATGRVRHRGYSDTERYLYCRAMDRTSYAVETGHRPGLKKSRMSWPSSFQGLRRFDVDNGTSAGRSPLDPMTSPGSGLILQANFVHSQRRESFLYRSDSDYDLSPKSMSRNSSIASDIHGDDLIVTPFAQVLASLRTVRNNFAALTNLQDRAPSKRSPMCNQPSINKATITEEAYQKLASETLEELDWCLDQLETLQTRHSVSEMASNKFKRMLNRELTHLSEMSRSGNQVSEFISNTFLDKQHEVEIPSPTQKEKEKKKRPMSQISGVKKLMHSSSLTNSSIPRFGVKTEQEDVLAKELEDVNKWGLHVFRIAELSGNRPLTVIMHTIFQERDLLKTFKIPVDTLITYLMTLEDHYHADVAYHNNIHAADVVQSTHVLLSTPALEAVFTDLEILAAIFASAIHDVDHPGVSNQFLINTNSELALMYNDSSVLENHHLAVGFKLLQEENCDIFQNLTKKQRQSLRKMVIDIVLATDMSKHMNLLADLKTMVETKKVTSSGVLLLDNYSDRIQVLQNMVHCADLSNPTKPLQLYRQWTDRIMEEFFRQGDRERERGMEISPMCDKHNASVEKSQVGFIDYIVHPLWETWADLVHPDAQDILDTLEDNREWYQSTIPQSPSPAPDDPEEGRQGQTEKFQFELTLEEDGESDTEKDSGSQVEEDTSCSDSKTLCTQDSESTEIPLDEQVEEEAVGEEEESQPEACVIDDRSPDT
structure (smiles),measurement,setting,value
COc1ccc(C2CNC(=O)C2)cc1OC1CCCC1 (configuration not stated),Activity,[1],Active
same,Activity,[2],inactive
COc1ccc(F)c(CCCC2CCC(CCNCCCCCN3N=C(c4ccc(OC)c(OC)c4)[C@H]4CC=CC[C@H]4C3=O)O2)c1 (mixture of isomers),Ki,[3],7440 nM
same,IC50,[4],5340 nM
same,IC50,[5],7440 nM
same,Stability,[6],Stable
same,Stability,[7],Stable
same,Ki,[8],1.2 nM
same,Ki,[9],500 nM
same,Ki,[10],> 1000 nM
same,Ki,[11],5340 nM
COc1ccc(F)cc1CCC1CCC(CCN)O1 (configuration not stated),Activity,[12],inactive
same,Activity,[13],inactive
COc1ccc(C2=NN(CCCCCBr)C(=O)[C@@H]3CC=CC[C@H]23)cc1OC (racemic),IC50,[4],> 100000 nM
same,IC50,[14],> 100000 nM
same,Ki,[11],> 100000 nM
same,Ki,[15],> 100000 nM
CNCCC(Oc1ccc(C(F)(F)F)cc1)c1ccccc1 (configuration not stated),Activity,[16],Active
same,Activity,[17],inactive
same,Activity,[18],inactive
same,Activity,[19],Active
CNCCC1CCC(CCc2cc(F)ccc2OC)O1 (configuration not stated),IC50,[4],> 100000 nM
COc1ccc(F)cc1CCC1CCC(CCNCCCCCN2N=C(c3ccc(OC)c(OC)c3)[C@H]3CC=CC[C@H]3C2=O)O1 (mixture of isomers),IC50,[4],3560 nM
same,IC50,[14],127 nM
same,Activity,[20],Active
same,Activity,[21],Active
same,Activity,[22],inactive
same,Activity,[23],Active
same,Activity,[24],Active
same,t1/2,[6],2.565 h
same,Stability,[7],Stable
same,Ki,[8],2 nM
same,Ki,[9],199 nM
same,Ki,[10],> 1000 nM
same,Ki,[11],2480 nM
same,Ki,[15],156 nM
COc1ccc(C2=NNC(=O)C3CC=CCC23)cc1OC (configuration not stated),Activity,[20],Active
same,Activity,[21],Active
same,Activity,[13],Active
same,Activity,[22],Active
same,Activity,[23],Active
same,Activity,[24],Active
same,t1/2,[6],3.522 h
same,Stability,[7],Stable
same,Ki,[9],250 nM
same,Ki,[10],> 1000 nM
COc1ccc(F)cc1CCCC1CCC(CCN)O1 (configuration not stated),Activity,[25],inactive
